Results as given in ChEMBL document CHEMBL4610117 (J Med Chem, 2020).
pIC50: −log10 of the molar value. Activity calls are given as the source filed them. The rule behind the calls is not given here.

Columns and labels:
[1] = target: T1, Serine/threonine-protein kinase ATR (Homo sapiens, UniProt Q13535); test: Inhibition of 5'-TAMRA-labeled tracer 3',6'-bis(dimethylamino)-N-(4-{[2(1H-indol-4-yl)-6-(morpholin-4-yl)-pyrimidin-4-yl]amino}butyl)-3-oxo-3H-spiro[2-benzofuran-1,9'-xanthene]-5-carboxamide binding to recombinant human full-length N-terminal Flag-tagged ATR expressed in HEK293-6E cells co-expressing human full-length STREP-tagged ATRIP preincubated for 10 mins followed by tracer addition and measured after 30 mins by TR-FRET assay; assay type: cell-based
HT-29 [2] = test: Antiproliferative activity against human HT-29 cells assessed as reduction in cell viability measured after 4 days by crystal violet staining based assay; assay type: functional; conditions: HT-29, 96 h
Method in brief: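 Cells plated at 2000 (HT-29) or 3000 (LoVo) per point in DMEM/Ham's F12 with 2 mM L-glutamine and 10% FCS. After 24 h adherence, compounds were added at 0.001–10 μM (0.1% DMSO final) and incubated continuously for 4 d at 37 °C. Cells were glutaraldehyde-fixed, stained with crystal violet and read at 595 nm.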

[3] = target: T1, Serine/threonine-protein kinase ATR; test: Inhibition of ATR in human HT-29 cells assessed as reduction in histone H2AX phosphorylation measured after 30 mins by immunofluorescence cytometric assay; assay type: cell-based
Method in brief: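 HT-29 cells were seeded at 12000/point in DMEM/Ham's F12 with 2 mM L-glutamine and 10% FCS and grown 24 h at 37 °C. Compound (1 nM–10 μM final) was added with hydroxyurea (2.5 mM final) for 30 min at 37 °C.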

[4] = Selectivity ratio of IC50 for inhibition of PI3K/AKT/mTOR signaling pathway in human MCF7 cells to IC50 for inhibition of ATR in human HT-29 cells
[5] = target: Voltage-gated inwardly rectifying potassium channel KCNH2 (Homo sapiens, UniProt Q12809); test: Inhibition of recombinant human ERG stably expressed in HEK293 cells at -80 mV by whole cell voltage clamp method
[6] = Clearance in Han-Wistar rat hepatocytes at 1 uM measured after 2 to 90 mins by LC-MS/MS analysis; assay type: ADME, cell-based, Hepatocyte
[7] = Apparent half life in Wistar rat at 0.3 to 0.5 mg/kg, iv administered as bolus dose by LC-MS/MS analysis; assay type: ADME, organism-based; conditions: in vivo, read-out: t1/2(app) (converted)
physchem = conditions: pH 6.5
[8] = Lipophilicity, log D of the compound in pH 7.5 MeCN/H2O solution by reversed-phase HPLC analysis
[9] = Volume of distribution at steady state in Wistar rat at 0.3 to 0.5 mg/kg, iv administered as bolus dose by LC-MS/MS analysis; assay type: ADME, organism-based; conditions: in vivo, read-out: Vdss
[10] = Clearance in Wistar rat at 0.3 to 0.5 mg/kg, iv administered as bolus dose by LC-MS/MS analysis; assay type: ADME, organism-based; conditions: in vivo
[11] = Oral bioavailability in Wistar rat at 0.6 to 1 mg/kg by LC-MS/MS analysis; assay type: ADME, organism-based; conditions: in vivo
[12] = Apparent permeability across apical to basolateral side in human Caco2 cells at 2 uM measured after 2 hrs by LC-MS/MS analysis; conditions: Caco-2
[13] = Clearance in rat liver microsomes at 1 uM measured after 2 to 60 mins in presence of NADP by LC-MS/MS analysis; assay type: ADME, Microsome
[14] = Efflux ratio of apparent permeability across basolateral to apical side over apical to basolateral side in human Caco2 cells at 2 uM; conditions: Caco-2
LoVo = test: Antiproliferative activity against human LoVo cells assessed as reduction in cell viability measured after 4 days by crystal violet staining based assay; assay type: functional; conditions: 96 h
HT-29 [15] = test: Antitumor activity against human HT-29 cells xenografted in po dosed mouse administered twice daily; assay type: functional, organism-based

T1 sequence (Q13535 whole entry): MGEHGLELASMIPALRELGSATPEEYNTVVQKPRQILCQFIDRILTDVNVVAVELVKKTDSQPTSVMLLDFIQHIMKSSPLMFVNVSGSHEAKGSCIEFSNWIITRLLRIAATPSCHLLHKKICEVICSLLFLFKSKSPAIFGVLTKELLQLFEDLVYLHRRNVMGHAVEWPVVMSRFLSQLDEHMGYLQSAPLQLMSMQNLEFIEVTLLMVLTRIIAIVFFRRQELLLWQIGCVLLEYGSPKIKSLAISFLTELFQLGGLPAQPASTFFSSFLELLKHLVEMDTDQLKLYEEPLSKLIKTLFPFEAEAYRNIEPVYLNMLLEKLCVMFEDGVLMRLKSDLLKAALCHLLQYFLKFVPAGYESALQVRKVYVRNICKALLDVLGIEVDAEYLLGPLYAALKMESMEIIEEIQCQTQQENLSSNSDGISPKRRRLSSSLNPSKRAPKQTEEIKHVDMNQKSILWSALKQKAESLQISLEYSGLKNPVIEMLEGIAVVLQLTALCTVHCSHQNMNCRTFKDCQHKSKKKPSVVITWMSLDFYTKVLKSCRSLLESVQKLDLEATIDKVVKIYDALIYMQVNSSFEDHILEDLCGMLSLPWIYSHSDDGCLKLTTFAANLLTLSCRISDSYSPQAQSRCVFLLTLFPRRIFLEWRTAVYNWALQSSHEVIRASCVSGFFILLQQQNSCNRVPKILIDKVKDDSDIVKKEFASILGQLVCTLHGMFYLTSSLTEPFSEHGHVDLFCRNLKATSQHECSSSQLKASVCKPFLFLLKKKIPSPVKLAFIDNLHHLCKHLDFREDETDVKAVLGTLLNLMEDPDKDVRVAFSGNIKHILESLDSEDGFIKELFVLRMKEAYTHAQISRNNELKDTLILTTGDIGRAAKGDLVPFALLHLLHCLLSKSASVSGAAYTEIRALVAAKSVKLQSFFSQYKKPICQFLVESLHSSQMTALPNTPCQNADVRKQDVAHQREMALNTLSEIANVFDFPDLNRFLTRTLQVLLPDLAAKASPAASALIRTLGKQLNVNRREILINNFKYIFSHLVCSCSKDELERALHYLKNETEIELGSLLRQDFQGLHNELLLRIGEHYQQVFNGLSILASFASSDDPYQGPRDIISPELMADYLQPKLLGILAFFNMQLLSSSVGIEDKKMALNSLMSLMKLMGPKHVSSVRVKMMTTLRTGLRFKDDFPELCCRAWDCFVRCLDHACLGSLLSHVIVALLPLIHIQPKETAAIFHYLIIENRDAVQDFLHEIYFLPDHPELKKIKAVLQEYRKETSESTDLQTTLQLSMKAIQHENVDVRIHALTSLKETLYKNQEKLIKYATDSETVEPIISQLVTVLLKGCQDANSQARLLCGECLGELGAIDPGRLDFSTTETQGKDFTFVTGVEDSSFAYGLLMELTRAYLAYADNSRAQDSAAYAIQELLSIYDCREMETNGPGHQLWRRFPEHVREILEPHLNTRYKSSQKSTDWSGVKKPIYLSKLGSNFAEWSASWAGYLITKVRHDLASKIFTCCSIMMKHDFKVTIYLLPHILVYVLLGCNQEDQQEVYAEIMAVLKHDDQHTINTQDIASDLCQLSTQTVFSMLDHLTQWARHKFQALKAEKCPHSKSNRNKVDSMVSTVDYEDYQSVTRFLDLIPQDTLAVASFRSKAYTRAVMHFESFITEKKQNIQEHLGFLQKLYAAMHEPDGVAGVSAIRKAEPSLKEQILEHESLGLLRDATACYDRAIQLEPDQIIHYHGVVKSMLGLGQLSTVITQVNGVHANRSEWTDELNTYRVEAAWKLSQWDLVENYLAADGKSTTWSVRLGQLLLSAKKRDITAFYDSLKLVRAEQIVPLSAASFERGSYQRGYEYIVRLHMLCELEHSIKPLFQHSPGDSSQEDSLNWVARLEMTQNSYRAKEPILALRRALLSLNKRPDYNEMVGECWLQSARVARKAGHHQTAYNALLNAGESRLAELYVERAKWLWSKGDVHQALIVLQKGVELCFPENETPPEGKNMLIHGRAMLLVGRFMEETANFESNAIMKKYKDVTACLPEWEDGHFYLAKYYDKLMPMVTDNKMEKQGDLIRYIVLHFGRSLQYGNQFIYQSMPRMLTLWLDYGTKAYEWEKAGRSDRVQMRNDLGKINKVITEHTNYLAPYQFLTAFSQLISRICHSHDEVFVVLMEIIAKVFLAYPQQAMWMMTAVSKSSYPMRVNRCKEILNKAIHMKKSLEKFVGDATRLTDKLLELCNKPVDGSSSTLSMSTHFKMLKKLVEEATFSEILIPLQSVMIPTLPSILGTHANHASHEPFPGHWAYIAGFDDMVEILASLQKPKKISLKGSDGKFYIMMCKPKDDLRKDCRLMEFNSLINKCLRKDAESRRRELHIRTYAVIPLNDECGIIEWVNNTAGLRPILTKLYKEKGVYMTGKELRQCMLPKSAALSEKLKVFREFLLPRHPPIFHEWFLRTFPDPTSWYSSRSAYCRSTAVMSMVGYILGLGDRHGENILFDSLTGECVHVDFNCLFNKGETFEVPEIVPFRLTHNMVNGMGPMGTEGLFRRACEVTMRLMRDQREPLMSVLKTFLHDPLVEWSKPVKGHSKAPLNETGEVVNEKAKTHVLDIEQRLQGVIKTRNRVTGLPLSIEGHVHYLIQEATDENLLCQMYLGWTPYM
Sequence of Voltage-gated inwardly rectifying potassium channel KCNH2 (Q12809 whole entry): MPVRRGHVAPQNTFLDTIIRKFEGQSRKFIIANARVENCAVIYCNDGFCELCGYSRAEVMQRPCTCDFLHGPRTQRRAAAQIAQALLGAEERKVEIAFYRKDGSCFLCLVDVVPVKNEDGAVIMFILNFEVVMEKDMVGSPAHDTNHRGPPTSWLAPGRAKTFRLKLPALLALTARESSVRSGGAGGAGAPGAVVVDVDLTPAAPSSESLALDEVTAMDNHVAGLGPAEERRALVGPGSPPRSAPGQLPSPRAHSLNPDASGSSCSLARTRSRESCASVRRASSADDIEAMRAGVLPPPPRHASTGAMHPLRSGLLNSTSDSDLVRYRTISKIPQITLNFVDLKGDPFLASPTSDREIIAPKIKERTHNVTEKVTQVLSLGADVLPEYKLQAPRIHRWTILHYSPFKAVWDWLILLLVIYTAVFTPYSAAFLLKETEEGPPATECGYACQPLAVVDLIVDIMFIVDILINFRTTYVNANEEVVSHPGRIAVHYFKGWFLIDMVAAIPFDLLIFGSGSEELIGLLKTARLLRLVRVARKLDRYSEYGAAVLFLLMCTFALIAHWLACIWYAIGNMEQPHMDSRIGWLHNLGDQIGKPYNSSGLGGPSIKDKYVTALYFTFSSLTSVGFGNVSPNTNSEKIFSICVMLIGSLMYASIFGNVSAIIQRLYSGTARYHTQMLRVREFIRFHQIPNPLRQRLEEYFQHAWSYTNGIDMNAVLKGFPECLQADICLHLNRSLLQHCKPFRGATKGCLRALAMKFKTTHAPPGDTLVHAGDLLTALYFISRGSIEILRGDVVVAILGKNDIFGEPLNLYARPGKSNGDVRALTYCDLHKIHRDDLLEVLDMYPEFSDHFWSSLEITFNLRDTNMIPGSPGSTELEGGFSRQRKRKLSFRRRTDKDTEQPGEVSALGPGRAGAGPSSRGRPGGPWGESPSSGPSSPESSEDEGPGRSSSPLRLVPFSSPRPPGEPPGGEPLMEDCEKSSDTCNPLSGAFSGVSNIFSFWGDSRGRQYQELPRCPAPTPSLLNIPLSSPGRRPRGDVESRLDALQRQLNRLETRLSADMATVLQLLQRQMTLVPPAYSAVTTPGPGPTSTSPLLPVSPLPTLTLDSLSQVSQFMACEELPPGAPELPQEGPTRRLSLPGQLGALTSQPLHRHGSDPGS

| Compound | pIC50 [1] | pIC50 (HT-29 [2]) | pIC50 [3] | also measured |
| --- | --- | --- | --- | --- |
| COc1cccc(-c2nccc3c(OC(C)C)cc(N4CCOCC4)nc23)n1 | 4.88 | – | – | – |
| CC(C)Oc1cc(N2CC(F)(F)OC(F)(F)C2)nc2c(-c3ccn[nH]3)nccc12 | < 4.70 | – | – | – |
| CC(C)Oc1cc(N2CCOCC2(C)C)nc2c(-c3ccn[nH]3)nccc12 | < 4.70 | – | – | – |
| COC1(C)CN(c2cc(OC(C)C)c3ccnc(-c4ccn[nH]4)c3n2)C1 | < 4.70 | – | – | – |
| CCP(=O)(CC)c1cc(N2CCOC[C@H]2C)nc2c(-c3ccn[nH]3)nccc12 | – | 6.30 | 6.54 | Ratio IC50 [4]: 61 |
| CC(C)Oc1cc(N2CCOCC2)nc2c(-c3cc4ccccc4[nH]3)nccc12 | < 4.70 | – | – | – |
| CS(=O)(=O)c1ccc(-c2cc(N3CCOCC3)nc3c(-c4cc[nH]n4)nccc23)cc1 | – | – | 6.42 | pIC50 [5]: 5.24; CLH [6]: 10.7 mL/min/kg; half-life [7]: 55.8 min; solubility at 24 h (physchem): < 1 µg/mL; chromatographic logD [8]: 2.1; Vd [9]: 2 L/kg; clearance [10]: 25 mL/min/kg; bioavailability [11]: 14%; Papp A→B at 2 h, 2 µM [12]: 10.2 ×10⁻⁶ cm/s; CLH [13]: 11.5 mL/min/kg; efflux ratio at 2 µM [14]: 2.1 |
| C[C@@H]1COCCN1c1cc(-c2cnc3n2CCC3)c2ccnc(-c3ccn[nH]3)c2n1 | – | 6.90 | 7.09 | Ratio IC50 [4]: 59 |
| CC(C)Oc1cc(N2CCOCC2)nc2c(-c3cnc[nH]3)nccc12 | 5.47 | – | – | – |
| CC(C)Oc1cc(N2CCOCC2)nc2c(-c3ccnn3C)nccc12 | 4.90 | – | – | – |
| CC(C)Oc1cc(N2CCOCC2)nc2c(-c3cccc(C(N)=O)c3)nccc12 | 4.76 | – | – | – |
| CS(=O)(=O)c1ccc(-c2cc(N3CCOCC3)nc3c(-c4ccn[nH]4)nccc23)cc1 | – | 6.15 | – | pIC50 (LoVo): 6.50; Activity (HT-29 [15]): Active; Ratio IC50 [4]: 13 |
| CNC(=O)c1nccc2c(OC(C)C)cc(N3CCOCC3)nc12 | < 4.70 | – | – | – |
| Cc1cn[nH]c1-c1nccc2c(OC(C)C)cc(N3CCOCC3)nc12 | 5.25 | – | – | – |
| C[C@@H]1COCCN1c1cc(N(C)c2ccc(F)cc2)c2ccnc(-c3ccn[nH]3)c2n1 | 8.05 | 6.42 | 7.15 | Ratio IC50 [4]: 42 |
| Cc1nccn1-c1cc(N2CCOC[C@H]2C)nc2c(-c3ccn[nH]3)nccc12 | 7.60 | 6.72 | 7.12 | Ratio IC50 [4]: 263 |
| C[C@@H]1COCCN1c1cc(N2CCN(S(C)(=O)=O)CC2)c2ccnc(-c3ccn[nH]3)c2n1 | 8.30 | 6.63 | 7.23 | Ratio IC50 [4]: 44 |
| CC(C)Oc1cc(N2C[C@@H]3C[C@H]2CO3)nc2c(-c3ccn[nH]3)nccc12 | 6.04 | – | – | – |
| CC(C)Oc1cc(N2CCOCC2)nc2c(-c3ccc[nH]3)nccc12 | – | – | < 5.52 | – |
| Cc1nc(S(C)(=N)=O)ccc1-c1cc(N2CCOC[C@H]2C)nc2c(-c3ccn[nH]3)nccc12 (stereo not given in full) | 8.00 | 6.49 | 6.58 | Ratio IC50 [4]: 16 |
| CC(C)Oc1cc(N2CCOCC2)nc2c(-c3cn[nH]c3)nccc12 | 5.43 | – | – | – |
| CC(C)Oc1cc(N2CCOCC2)nc2c(-c3ccc[nH]c3=O)nccc12 | < 4.70 | – | – | – |
| CC(C)Oc1cc(N2CCOC3CC32)nc2c(-c3ccn[nH]3)nccc12 (stereo not given) | 5.82 | – | – | – |

| Compound | pIC50 [1] | pIC50 (HT-29 [2]) | pIC50 [3] | also measured |
| --- | --- | --- | --- | --- |
| C[C@@H]1COCCN1c1cc(C#Cc2cccnc2)c2ccnc(-c3ccn[nH]3)c2n1 | 7.66 | 6.39 | 6.64 | Ratio IC50 [4]: 8 |
| CC(C)Oc1cc(N2CCO[C@@H](C)C2)nc2c(-c3ccn[nH]3)nccc12 | 5.71 | – | – | – |
| C[C@@H]1COCCN1c1cc(C(C)(O)C(C)(C)C)c2ccnc(-c3ccn[nH]3)c2n1 (stereo not given in full) | – | 7.03 | – | – |
| CC(C)Oc1cc(N2CCOCC2)nc2c(-c3cccnc3)nccc12 | 4.74 | – | – | – |
| CC(C)Oc1cc(N2CCO[C@H](C)C2)nc2c(-c3ccn[nH]3)nccc12 | 5.82 | – | – | – |
| CC(C)Oc1cc(N2CCOCC2)nc2c(C3CCNC3)nccc12 (stereo not given) | < 4.70 | – | – | – |
| C[C@@H]1COCCN1c1cc(-c2cccnc2F)c2ccnc(-c3ccn[nH]3)c2n1 | 8.10 | 6.76 | 7.36 | Ratio IC50 [4]: 50 |
| C[C@@H]1COCCN1c1cc(C2(S(C)(=O)=O)CC2)c2ccnc(-c3ccn[nH]3)c2n1 | 7.82 | 6.57 | 7.07 | Ratio IC50 [4]: 71 |
| CC(C)Oc1cc(N2C[C@H]3COC[C@H]3C2)nc2c(-c3ccn[nH]3)nccc12 | 5.03 | – | – | – |
| CC(C)Oc1cc(N2C3CCC2COC3)nc2c(-c3ccn[nH]3)nccc12 | 6.51 | – | – | – |
| CC(C)Oc1cc(N2CCOCC2)nc2c(-c3cccc(=O)[nH]3)nccc12 | < 4.70 | – | – | – |
| CC(C)Oc1cc(N2CCOCC2)nc2c(-c3nnn[nH]3)nccc12 | < 4.70 | – | – | – |
| CCS(=O)(CC)=Nc1cc(N2CCOC[C@H]2C)nc2c(-c3ccn[nH]3)nccc12 | 7.66 | 6.77 | 7.52 | Ratio IC50 [4]: 217 |
| CC(C)Oc1cc(N2CCOC[C@H]2C)nc2c(-c3ccn[nH]3)nccc12 | – | 6.03 | 6.81 | Ratio IC50 [4]: 25 |
| Cc1cc(-c2nccc3c(OC(C)C)cc(N4CCOCC4)nc23)n[nH]1 | 4.90 | – | – | – |
| C[C@@H]1COCCN1c1cc(C2CCOCC2)c2ccnc(-c3ccn[nH]3)c2n1 | – | 6.53 | – | – |
| CC(C)Oc1cc(N2CCOCC2)nc2c(C(N)=O)nccc12 | 5.48 | – | – | – |
| CCC1COCCN1c1cc(OC(C)C)c2ccnc(-c3ccn[nH]3)c2n1 (stereo not given) | 5.73 | – | – | – |
| CC(C)Oc1cc(N2CCOCC2)nc2c(-c3ccn[nH]3)cccc12 | 5.30 | – | – | – |
| CC(C)Oc1cc(N2CCOCC2C(F)(F)F)nc2c(-c3ccn[nH]3)nccc12 (stereo not given) | 5.06 | – | – | – |
| CC(C)Oc1cc(N2CCOCC2)nc2cnccc12 | < 4.70 | – | – | – |
| CC(C)Oc1cc(N2CCOCC2)nc2c(-c3ccn[nH]3)nccc12 | – | – | 6.37 | Ratio IC50 [4]: 5 |
